Assay results collected from several papers.
Lines come from different studies, so protocols differ.
Read-out: metabolic stability
Host: human
Medium: liver microsomes

Structure (SMILES) | tested at | pH | microsomal CLint [µL/min/mg]
Cc1ccc(Nc2cnnc3ccc(-c4ccc(N5CCCN(C)CC5)cc4)cc23)cn1 |  |  | 75
Cc1ccc(N(C)c2ccc(NC(=O)CN(C)c3ccccc3N3CCCC3=O)cn2)cc1 |  |  | 216
CCOc1ccc(-c2csc(CNC(=O)[C@H]3CCCN(C(=O)COC)C3)n2)cc1 | 0.5 µM |  | 24
CN(CC(=O)Nc1ccc(N(C)c2ccc(Cl)c(F)c2)cc1)c1ccccc1N1CCCC1=O |  |  | 218
Cc1cc2c(C(=O)O)cccc2n1-c1nc2c(c(NCc3ccccc3)n1)CCCN2 | 1 µM | pH 7.4 | 9.07
O=c1c2ccc(Oc3ccccc3OC(F)(F)F)cc2[nH]c2cc(Cl)cc(F)c12 | 1 µM | pH 7.4 | 20.3
CCOCC(=O)N1CCC[C@H](C(=O)NCc2nc(-c3ccc(-n4cccn4)cc3)cs2)C1 | 0.5 µM |  | 64
CN1CCN(c2ccc(-c3ccc4nncc(Nc5ccc(OC(F)(F)F)cc5)c4c3)cc2)CC1 |  |  | 30
O=C1NC(CF)(CF)C(=O)N1c1ccc(F)c(C(F)(F)F)c1 |  |  | < 7
O=c1c2c([nH]c3cc(Nc4ccc(OC(F)(F)F)cc4)ccc13)CCCC2 | 1 µM | pH 7.4 | 67
CCONC(=O)N1CCC[C@H](C(=O)N[C@H](C)c2nc(-c3ccc(C#N)cc3)cs2)C1 | 0.5 µM |  | 17
O=c1c2ccc(Oc3ccc(OC(F)(F)F)cc3)cc2[nH]c2ccc(F)c(Cl)c12 | 1 µM | pH 7.4 | 7.54
NCCCOCC(=O)N1CCC[C@H](C(=O)NCc2nc(-c3ccc(C4CC4)cc3)cs2)C1 | 0.5 µM |  | 11
O=C1NC2(CCS(=O)(=O)CC2)C(=O)N1c1ccc(F)c(C(F)(F)F)c1 |  |  | < 7
O=C(NCc1nc(-c2ccccc2)cs1)[C@H]1CCCN(C(=O)COCC2CC2)C1 | 0.5 µM |  | 102
CC1(C)NC(=O)N(c2ccc3c(c2)OC(F)(F)O3)C1=O |  |  | < 7
c1ccc(Oc2ccc(Nc3c4c(nc5ccccc35)CCC4)cc2)cc1 | 0.5 µM |  | 31
N#Cc1ccc(-c2csc(CNC(=O)[C@H]3CCCN(C(=O)N4CCCO4)C3)n2)cc1 | 0.5 µM |  | 112
COc1ccc(Oc2ccc3c(=O)c4c(F)cc(Cl)cc4[nH]c3c2)cc1 | 1 µM | pH 7.4 | 12.3
Cc1ccc(N(c2ccc(NC(=O)CN(C)c3ccccc3N3CCCC3=O)cn2)C(C)C)cc1 |  |  | 270
COc1ccc(Cn2cc(CO[C@@H]3O[C@H]4[C@H](OC[C@H]4O)[C@H]3O)nn2)cc1 |  |  | < 14.4

Structure (SMILES) | tested at | pH | microsomal CLint [µL/min/mg]
O=c1c2ccc(OCc3cccc(OC(F)(F)F)c3)cc2[nH]c2cc(Cl)cc(F)c12 | 1 µM | pH 7.4 | 16.1
CC1(C)NC(=O)N(c2ccc(F)c(OC(F)(F)F)c2)C1=O |  |  | < 7
C[C@H]1[C@@H](C(=O)NCc2nc(-c3ccc(C#N)cc3)cs2)CCCN1C(=O)[C@H]1CCC(=O)O1 | 0.5 µM |  | 8
COc1cc(NC(=O)Cn2ccc3ccc(-c4cnn(C)c4)cc32)cc(OC)c1OC |  |  | 62
CN(C)CCOc1ccc2c(=O)c3c([nH]c2c1)CCCC3 | 1 µM | pH 7.4 | 8.08
Cc1ccc(Oc2ccc(NC(=O)CNc3ccccc3N3CCCC3=O)cc2)cc1 |  |  | 102
O=c1c2c(F)cc(Cl)cc2[nH]c2cccc(Oc3ccc(OC(F)(F)F)cc3)c12 | 1 µM | pH 7.4 | 5.86
Cc1[nH]c(C)c(S(=O)(=O)Nc2ccc(C(F)(F)F)c(Cl)c2)c1C(=O)N(C)C |  |  | 79
CCN(CC)CCNC(=O)c1c(C)[nH]c(/C=C2\C(=O)Nc3ccc(F)cc32)c1C | 1 µM | pH 7.4 | 25.6
O=C(NCc1nc(-c2ccccc2)cs1)[C@H]1CCCN(C(=O)[C@@H]2CCCO2)C1 | 0.5 µM |  | 36
Cc1ccc(Oc2ccc(NC(=O)CN(C)c3ccccc3N3CCCC3=O)cc2)cc1 |  |  | 383
O=C(N1CCCCC1)C12CC(c3ccccc3)(C1)C2 | 2 µM | pH 7.4 | 24
CNc1ccc(C(N)=O)cn1 | 1 µM | pH 7.4 | < 3
O=c1c2ccccc2[nH]c2cc(Oc3ccc(OC(F)(F)F)cc3)ccc12 | 1 µM | pH 7.4 | 20.9
Cc1cc(N2C(=O)NC(C)(C)C2=O)cc(C(F)(F)F)n1 |  |  | < 7
Cc1ccc(N(c2ccc(NC(=O)CN(C)c3ccccc3N3CCCC3=O)cc2)C(C)C)cc1 |  |  | 319
CC1(C)NC(=O)N(c2cccc(C(F)(F)F)n2)C1=O |  |  | < 7
Cc1[nH]c(C)c(S(=O)(=O)Nc2ccc(C(F)(F)F)c(Cl)c2Cl)c1C(=O)N1CCC(F)(F)C1 |  |  | 7.4
Cc1ccc(N(C)c2ccc(NC(=O)CN(C)c3cccnc3N3CCCC3=O)cc2)cc1 |  |  | 222
CC1(C)NC(=O)N(c2ccc(F)c(S(C)(=O)=O)c2)C1=O |  |  | < 7
